Results from ChEMBL document CHEMBL1146380, “Synthesis, antimicrobial activity, and QSAR studies of furan-3-carboxamides” (2007).
Converted amounts (≈) assume the structure as drawn. The source made the active and inactive calls. The rule behind the calls is not given here.

Columns and labels:
[1] = tested on: Salmonella enterica subsp. enterica serovar Setubal; test: (§1) Antimicrobial activity against Salmonella setubal ATCC 19196 by broth microdilution method; type: functional
How it was run: (§2)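 Bacteria grown overnight on Mueller–Hinton agar. Colonies were suspended in saline to McFarland turbidity (about 10^8 cfu/mL), diluted 1:100 in saline, then 1:20 in Mueller–Hinton broth, giving 5 · 10^4 cfu/mL per well. DMSO-dissolved compound was tested in twofold dilutions from 320 to 1.25 at 35 °C for 24 h. MIC was the lowest concentration with no visible turbidity (M7-A4). Bactericidal concentration was read by subculturing clear wells on Mueller–Hinton agar.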

[2] = as §1; type: functional, Salmonella enterica subsp. enterica serovar Setubal; conditions: Salmonella enterica; how it was run: as §2
Pseudomonas aeruginosa = test: Antimicrobial activity against Pseudomonas aeruginosa ATCC 27853 by broth microdilution method; type: functional; how it was run: as §2
Aspergillus terreus = test: Antimicrobial activity against Aspergillus terreus isolate by broth microdilution method; type: functional
Escherichia coli = test: Antimicrobial activity against Escherichia coli ATCC 25922 by broth microdilution method; type: functional; how it was run: as §2
Candida dubliniensis = test: Antimicrobial activity against Candida dubliniensis CBS 7987 by broth microdilution method; type: functional
How it was run: (§3)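 Yeasts grown on potato dextrose agar. Inoculum was standardized by McFarland turbidity as for bacteria, into RPMI 1640 broth (M27-A2). DMSO-dissolved compound was tested in twofold dilutions from 320 to 1.25 at 35 °C for 24 h, in duplicate. MIC was the lowest concentration completely inhibiting visible growth. Fungicidal concentration was read by subculturing 20 µL from clear wells on Sabouraud dextrose agar at 35 °C.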

Klebsiella pneumoniae = test: Antimicrobial activity against Klebsiella pneumoniae ATCC 1003 by broth microdilution method; type: functional; how it was run: as §2
Staphylococcus aureus = test: Antimicrobial activity against Staphylococcus aureus ATCC 25923 by broth microdilution method; type: functional; how it was run: as §2
Aspergillus niger = test: Antimicrobial activity against Aspergillus niger isolate by broth microdilution method; type: functional
Fusarium solani = test: Antimicrobial activity against Fusarium solani isolate by broth microdilution method; type: functional
Candida albicans = test: Antimicrobial activity against Candida albicans ATCC 44373 by broth microdilution method; type: functional; how it was run: as §3
Aspergillus flavus = test: Antimicrobial activity against Aspergillus flavus isolate by broth microdilution method; type: functional
Scedosporium boydii = test: Antimicrobial activity against Pseudallescheria boydii isolate by broth microdilution method; type: functional
[3] = tested on: Cryptococcus deneoformans; test: Antimicrobial activity against Cryptococcus neoformans var.neoformans serotype D ATCC 28952 by broth microdilution method; type: functional
How it was run: (§4)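 Organism grown on potato dextrose agar, with turbidity-standardized inoculum in RPMI 1640 broth (M27-A2). DMSO-dissolved compound was tested in twofold dilutions from 320 to 1.25 at 35 °C, incubated up to 72 h, in duplicate. MIC was the lowest concentration with no visible growth. Cidal concentration was read by subculturing 20 µL from clear wells on Sabouraud dextrose agar, incubated for the same period.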

Saccharomyces cerevisiae = test: Antimicrobial activity against Saccharomyces cerevisiae ATCC 2601 by broth microdilution method; type: functional; how it was run: as §4
Aspergillus fumigatus = test: Antimicrobial activity against Aspergillus fumigatus isolate by broth microdilution method; type: functional
Rhizopus arrhizus = test: Antimicrobial activity against Rhizopus oryzae isolate by broth microdilution method; type: functional
Sporothrix schenckii = test: Antimicrobial activity against Sporothrix schenckii ATCC 1146 by broth microdilution method; type: functional
Prototheca zopfii = test: Antimicrobial activity against Prototheca zopfii by broth microdilution method; type: functional; how it was run: as §4
Nakaseomyces glabratus = test: Antimicrobial activity against Candida glabrata […] by broth microdilution method; type: functional; how it was run: as §3

| SMILES | Activity [1] | MIC [2] [µg/mL] | Activity (Pseudomonas aeruginosa) | MIC (Pseudomonas aeruginosa) [µg/mL] | MFC (Aspergillus terreus) [µg/mL] | MIC (Aspergillus terreus) [µg/mL] | Activity (Escherichia coli) | MIC (Escherichia coli) [µg/mL] | Activity (Klebsiella pneumoniae) | MIC (Klebsiella pneumoniae) [µg/mL] | Activity (Staphylococcus aureus) | MIC (Staphylococcus aureus) [µg/mL] | MIC (Aspergillus niger) [µg/mL] | MIC (Fusarium solani) [µg/mL] | MIC [3] [µg/mL] | Activity (Saccharomyces cerevisiae) | MIC (Rhizopus arrhizus) [µg/mL] | MIC (Sporothrix schenckii) [µg/mL] | MIC (Prototheca zopfii) [µg/mL] | Activity (Nakaseomyces glabratus) | also measured |
| --- | --- | --- | --- | --- | --- | --- | --- | --- | --- | --- | --- | --- | --- | --- | --- | --- | --- | --- | --- | --- | --- |
| O=C(NNc1c(F)c(F)c(F)c(F)c1F)c1ccoc1 | inactive | 320 (≈ 1100 µM) | inactive | 320 (≈ 1100 µM) | 320 (≈ 1100 µM) | 320 (≈ 1100 µM) | inactive | 320 (≈ 1100 µM) | inactive | 320 (≈ 1100 µM) | inactive | 320 (≈ 1100 µM) | 320 (≈ 1100 µM) | 80 (≈ 274 µM) | 320 (≈ 1100 µM) | inactive | 320 (≈ 1100 µM) | 320 (≈ 1100 µM) | 80 (≈ 274 µM) | inactive | MFC (Candida dubliniensis): 320 µg/mL (≈ 1100 µM); MIC (Candida dubliniensis): 160 µg/mL (≈ 548 µM); MFC (Aspergillus niger): 320 µg/mL (≈ 1100 µM); MFC (Fusarium solani): 80 µg/mL (≈ 274 µM); MFC (Candida albicans): 320 µg/mL (≈ 1100 µM); MIC (Candida albicans): 320 µg/mL (≈ 1100 µM); Activity (Aspergillus flavus): inactive; Activity (Scedosporium boydii): inactive; MFC [3]: 320 µg/mL (≈ 1100 µM); Activity (Aspergillus fumigatus): inactive; MFC (Rhizopus arrhizus): 320 µg/mL (≈ 1100 µM); MFC (Sporothrix schenckii): 320 µg/mL (≈ 1100 µM); MFC (Prototheca zopfii): 320 µg/mL (≈ 1100 µM); MIC (Nakaseomyces glabratus): 320 µg/mL (≈ 1100 µM) |
| O=C(NCc1ccccn1)c1ccoc1 | inactive | 320 (≈ 1580 µM) | inactive | 320 (≈ 1580 µM) |  | 320 (≈ 1580 µM) | inactive | 320 (≈ 1580 µM) | inactive | 320 (≈ 1580 µM) | inactive | 320 (≈ 1580 µM) |  | 320 (≈ 1580 µM) | 320 (≈ 1580 µM) | inactive | 320 (≈ 1580 µM) | 320 (≈ 1580 µM) | 320 (≈ 1580 µM) | inactive | Activity (Aspergillus terreus): inactive; Activity (Candida dubliniensis): inactive; Activity (Aspergillus niger): inactive; Activity (Fusarium solani): inactive; Activity (Candida albicans): inactive; MFC (Aspergillus flavus): 320 µg/mL (≈ 1580 µM); MIC (Aspergillus flavus): 320 µg/mL (≈ 1580 µM); MFC (Scedosporium boydii): 320 µg/mL (≈ 1580 µM); MIC (Scedosporium boydii): 320 µg/mL (≈ 1580 µM); Activity [3]: inactive; Activity (Aspergillus fumigatus): inactive; Activity (Rhizopus arrhizus): inactive; Activity (Sporothrix schenckii): inactive; Activity (Prototheca zopfii): inactive |
| O=C(NCc1ccncc1)c1ccoc1 | inactive | 320 (≈ 1580 µM) | inactive | 320 (≈ 1580 µM) | 320 (≈ 1580 µM) | 320 (≈ 1580 µM) | inactive | 320 (≈ 1580 µM) | inactive | 320 (≈ 1580 µM) |  | 80 (≈ 396 µM) | 320 (≈ 1580 µM) | 320 (≈ 1580 µM) | 320 (≈ 1580 µM) | inactive | 320 (≈ 1580 µM) | 320 (≈ 1580 µM) | 160 (≈ 791 µM) | inactive | MFC (Candida dubliniensis): 320 µg/mL (≈ 1580 µM); MIC (Candida dubliniensis): 320 µg/mL (≈ 1580 µM); MBC (Staphylococcus aureus; read-out: MFC): 320 µg/mL (≈ 1580 µM); MFC (Aspergillus niger): 320 µg/mL (≈ 1580 µM); Activity (Fusarium solani): inactive; Activity (Candida albicans): inactive; Activity (Aspergillus flavus): inactive; MFC (Scedosporium boydii): 320 µg/mL (≈ 1580 µM); MIC (Scedosporium boydii): 320 µg/mL (≈ 1580 µM); MFC [3]: 320 µg/mL (≈ 1580 µM); Activity (Aspergillus fumigatus): inactive; MIC (Aspergillus fumigatus): 320 µg/mL (≈ 1580 µM); MFC (Rhizopus arrhizus): 320 µg/mL (≈ 1580 µM); MFC (Sporothrix schenckii): 320 µg/mL (≈ 1580 µM); MFC (Prototheca zopfii): 160 µg/mL (≈ 791 µM) |
| N=C(NC(=O)c1ccoc1)c1ccccc1 | inactive | 320 (≈ 1490 µM) | inactive | 320 (≈ 1490 µM) | 320 (≈ 1490 µM) | 320 (≈ 1490 µM) | inactive | 320 (≈ 1490 µM) | inactive | 320 (≈ 1490 µM) | inactive | 320 (≈ 1490 µM) | 320 (≈ 1490 µM) | 320 (≈ 1490 µM) | 160 (≈ 747 µM) | inactive | 320 (≈ 1490 µM) | 320 (≈ 1490 µM) | 160 (≈ 747 µM) | inactive | Activity (Candida dubliniensis): inactive; Activity (Aspergillus niger): inactive; Activity (Fusarium solani): inactive; Activity (Candida albicans): inactive; Activity (Aspergillus flavus): inactive; MFC (Scedosporium boydii): 160 µg/mL (≈ 747 µM); MIC (Scedosporium boydii): 160 µg/mL (≈ 747 µM); MFC [3]: 320 µg/mL (≈ 1490 µM); MFC (Aspergillus fumigatus): 320 µg/mL (≈ 1490 µM); MIC (Aspergillus fumigatus): 320 µg/mL (≈ 1490 µM); MFC (Rhizopus arrhizus): 320 µg/mL (≈ 1490 µM); MFC (Sporothrix schenckii): 320 µg/mL (≈ 1490 µM); MFC (Prototheca zopfii): 320 µg/mL (≈ 1490 µM) |
